Test results taken from ChEMBL document CHEMBL4689842, “EUbOPEN Chemogenomics Library wave 1” (2021).
Where “and” joins values, the source holds several entries; their conditions need not be identical. Equal values may be shown once.

Test system: U2OS
Assay: Multiplex assay against U2OS
Assay type: toxicity, cell-based
Conditions: human
Summary of the method: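 Hoechst33342, BioTracker Green Microtubule Cytoskeleton Dye, MitoTracker Red and Annexin V Alexa Fluor 680 were added to live cells at seeding, and imaging on a CQ1 microscope at 37°C and 5% CO2 followed compound addition. Gating by CellPathfinder machine learning separated cells into Hoechst high-intensity objects or normal cells, then normal cells into healthy, pyknosed or fragmented nuclei, then pyknosed cells into mitotic or apoptotic. Per cents of healthy-nucleus cells are reported for the tubulin, mitochondrial-mass and membrane-permeability phenotypes.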

[1] = 12 h, 1 µM, compound concentration 1 uM, replicate 1
[2] = 12 h, 1 µM, compound concentration 1 uM, replicate 2
[3] = 12 h, 10 µM, compound concentration 10 uM, replicate 1
[4] = 12 h, 10 µM, compound concentration 10 uM, replicate 2
[5] = 24 h, 1 µM, compound concentration 1 uM, replicate 1
[6] = 24 h, 1 µM, compound concentration 1 uM, replicate 2
[7] = 24 h, 10 µM, compound concentration 10 uM, replicate 1
[8] = 24 h, 10 µM, compound concentration 10 uM, replicate 2
[9] = 48 h, 10 µM, compound concentration 10 uM, replicate 1
[10] = 48 h, 10 µM, compound concentration 10 uM, replicate 2

In the case of `CN[C@@H]1C[C@H]2O[C@@](C)([C@@H]1OC)n1c3ccccc3c3c4c(c5c6ccccc6n2c5c31)C(=O)NC4` [STAUROSPORINE], the “Population Apoptotic (%)” value [1] is reported as 53%, the “Population Fragmented Nuclei (%)” value [1] is reported as 47% and the “Population Healthy Nuclei (%)” value [1] is reported as 12%. For the same molecule, the “Population Hoechst High Intensity Objects (%)” value [1] was 4%, the “Population Membrane Permeable-Phenotype (%)” value [1] was 89% and the “Population Mitochondria Different-Phenotype (%)” value [1] was 57%. The “Population Mitotic Cells (%)” value [1] was 46%, the “Population Normal (%)” value [1] was 95% and the “Population Pyknosed Nuclei (%)” value [1] was 40%. For the same molecule, the “Population Tubulin-Different-Phenotype (%)” value [1] was 89%, the “Population Apoptotic (%)” value [2] was 62% and the “Population Fragmented Nuclei (%)” value [2] was 65%. For the same molecule, the “Population Healthy Nuclei (%)” value [2] was 3%, the “Population Hoechst High Intensity Objects (%)” value [2] was 7% and the “Population Membrane Permeable-Phenotype (%)” value [2] was 100%. The “Population Mitochondria Different-Phenotype (%)” value [2] was 83%, the “Population Mitotic Cells (%)” value [2] was 37% and the “Population Normal (%)” value [2] was 92%. The “Population Pyknosed Nuclei (%)” value [2] was 30%, the “Population Tubulin-Different-Phenotype (%)” value [2] was 91% and the “Population Apoptotic (%)” value [3] was 51% and 87% and 83%. For the same molecule, the “Population Fragmented Nuclei (%)” value [3] was 45% and 41% and 40%, the “Population Healthy Nuclei (%)” value [3] was 5% and 0% and 1% and the “Population Hoechst High Intensity Objects (%)” value [3] was 6% and 7% and 3%. The “Population Membrane Permeable-Phenotype (%)” value [3] was 94% and 100% and 71%, the “Population Mitochondria Different-Phenotype (%)” value [3] was 50% and 100% and 85% and the “Population Normal (%)” value [3] was 93% and 92% and 96%. The “Population Pyknosed Nuclei (%)” value [3] was 48% and 57% and 58%, the “Population Tubulin-Different-Phenotype (%)” value [3] was 94% and 100% and the “Population Apoptotic (%)” value [4] was 86% and 56% and 73%. The “Population Fragmented Nuclei (%)” value [4] was 26% and 64% and 42%, the “Population Healthy Nuclei (%)” value [4] was 15% and 6% and 12% and the “Population Hoechst High Intensity Objects (%)” value [4] was 15% and 8%. For the same molecule, the “Population Membrane Permeable-Phenotype (%)” value [4] was 95% and 84%, the “Population Mitochondria Different-Phenotype (%)” value [4] was 75% and 71% and 84% and the “Population Normal (%)” value [4] was 84% and 91%. For the same molecule, the “Population Pyknosed Nuclei (%)” value [4] was 29% and 45%, the “Population Tubulin-Different-Phenotype (%)” value [4] was 91% and 92% and the “Population Apoptotic (%)” value [5] was 93%. The “Population Fragmented Nuclei (%)” value [5] was 34%, the “Population Healthy Nuclei (%)” value [5] was 22% and the “Population Hoechst High Intensity Objects (%)” value [5] was 14%. The “Population Membrane Permeable-Phenotype (%)” value [5] was 96%, the “Population Mitochondria Different-Phenotype (%)” value [5] was 56% and the “Population Mitotic Cells (%)” value [5] was 6%. The “Population Normal (%)” value [5] was 85%, the “Population Pyknosed Nuclei (%)” value [5] was 42% and the “Population Tubulin-Different-Phenotype (%)” value [5] was 92%. For the same molecule, the “Population Apoptotic (%)” value [6] was 94%, the “Population Fragmented Nuclei (%)” value [6] was 58% and the “Population Healthy Nuclei (%)” value [6] was 10%. The “Population Hoechst High Intensity Objects (%)” value [6] was 13%, the “Population Membrane Permeable-Phenotype (%)” value [6] was 95% and the “Population Mitochondria Different-Phenotype (%)” value [6] was 66%. For the same molecule, the “Population Mitotic Cells (%)” value [6] was 5%, the “Population Normal (%)” value [6] was 86% and the “Population Pyknosed Nuclei (%)” value [6] was 31%. The “Population Tubulin-Different-Phenotype (%)” value [6] was 91%, the “Population Apoptotic (%)” value [7] was 93% and 90% and 94% and the “Population Fragmented Nuclei (%)” value [7] was 48% and 46% and 38%. For the same molecule, the “Population Healthy Nuclei (%)” value [7] was 0% and 15%, the “Population Hoechst High Intensity Objects (%)” value [7] was 5% and 11% and the “Population Mitochondria Different-Phenotype (%)” value [7] was 50% and 45%. For the same molecule, the “Population Mitotic Cells (%)” value [7] was 6% and 9% and 5%, the “Population Normal (%)” value [7] was 94% and 88% and the “Population Pyknosed Nuclei (%)” value [7] was 50% and 52% and 45%. For the same molecule, the “Population Tubulin-Different-Phenotype (%)” value [7] was 50% and 100% and 94%, the “Population Apoptotic (%)” value [8] was 88% and 96% and 77% and the “Population Hoechst High Intensity Objects (%)” value [8] was 27% and 26%. For the same molecule, the “Population Membrane Permeable-Phenotype (%)” value [8] was 95% and 92%, the “Population Mitochondria Different-Phenotype (%)” value [8] was 95% and 69% and 92% and the “Population Normal (%)” value [8] was 72% and 73%. For the same molecule, the “Population Pyknosed Nuclei (%)” value [8] was 36% and 23% and 38%, the “Population Tubulin-Different-Phenotype (%)” value [8] was 95% and 92% and the “Population Apoptotic (%)” value [9] was 95%. For the same molecule, the “Population Fragmented Nuclei (%)” value [9] was 51% and 55%, the “Population Healthy Nuclei (%)” value [9] was 0% and the “Population Hoechst High Intensity Objects (%)” value [9] was 7% and 11%. The “Population Mitochondria Different-Phenotype (%)” value [9] was 66% and 100%, the “Population Mitotic Cells (%)” value [9] was 4% and the “Population Normal (%)” value [9] was 92% and 88%. The “Population Pyknosed Nuclei (%)” value [9] was 47% and 43%, the “Population Tubulin-Different-Phenotype (%)” value [9] was 100% and the “Population Apoptotic (%)” value [10] was 89% and 100%. The “Population Fragmented Nuclei (%)” value [10] was 22% and 13%, the “Population Healthy Nuclei (%)” value [10] was 49% and 56% and the “Population Hoechst High Intensity Objects (%)” value [10] was 18% and 25%. The “Population Mitochondria Different-Phenotype (%)” value [10] was 96% and 92%, the “Population Mitotic Cells (%)” value [10] was 10% and 0% and the “Population Normal (%)” value [10] was 81% and 74%. For the same molecule, the “Population Pyknosed Nuclei (%)” value [10] was 28% and 30% and the “Population Tubulin-Different-Phenotype (%)” value [10] was 96% and 92%.
